Screening results: PubChem BioAssay, SRMLSC
Shown is part of a subset that was picked to be rich in hits.
PTEN del growth: suppresses growth of cells with PTEN deletion; viability, % at 10 µM; 1.2% of 140,000 active; HCT116 PTEN-null viability, CellTiter-Glo, 60 h; hits give low values;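 active = viability at or below a set limit, 4 SD under the median of all tested compounds, cut at about 3.7% in these data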;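 note: PTEN knockout HCT116 line with beta catenin targeted HCT116 as companion control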
bCat KO growth: beta-catenin-lacking colon tumor cell growth suppression; AID 818; HCT116 beta-catenin knockout viability, CellTiter-Glo, 60 h; hits give low values; 1.5% of 140,000 active; viability, % at 10 µM;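 active = viability at or under a set limit, the compound median less 4 SD, cut at about 6% in these data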
H69AR inhibit: growth inhibitors of human H69AR lung tumor cells; AID 598; viability, % at 10 µM; H69AR lung tumor viability, ATP luminescence, 72 h; hits give low values; 6% of 85,000 active;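 active = viability at or below 40%; inactive = viability above 40%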;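 note: multidrug resistant small cell line overexpressing MRP-1 efflux transporter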
Lung fibro prol: blocks proliferation of human lung fibroblasts | viability, % at 10 µM | 1.1% of 85,000 active | AID 719 | LL 47 human lung fibroblast viability, ATP luminescence; hits give low values;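 active = viability at or below 50% in the single dose screen; inactive = viability above 50%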;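 note: compound exposure lasted 72 h before the ATP readout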
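Assay system: human lung fibroblast line LL 47, low passage. Input: 1,150 fibroblasts seeded per well. Times: overnight cell rest, 72 h compound treatment at 37 °C. Evaluation: % viability of median cell-only signal. Technique: luminescent ATP detection, CellTiter-Glo. Control set: cell-only wells, no compound.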
HUVEC prolif 384: blocks proliferation of human endothelial cells; viability, % at 10 µM (by protocol); 1.1% of 86,000 active; AID 648; HUVEC proliferation, CellTiter-Glo luminescence, 72 h; hits give low values;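 active = viability at or below 30%; inactive = viability above 30%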
Each line names hits and unclear results; the compound was inactive in the other large screens.

O=C(O)c1ccc(NS(=O)(=O)c2cc(Cl)ccc2Cl)cc1	none
CC(C)(C)n1[nH]c2c3c(ccc2c1=O)C(=O)c1ccccc1C3=O	HUVEC prolif 384 3.3
CCCc1nc2oc3c(NCCN(C)C)ncnc3c2c2c1CCCC2	PTEN del growth 1.8, bCat KO growth 2.0, H69AR inhibit 8.9, Lung fibro prol 4.3
Cc1cccc(NC(=O)C(=O)NCCCc2ccccc2)c1	none (no result: H69AR inhibit, Lung fibro prol, HUVEC prolif 384)
COC(=O)c1[nH]c2ccc(Br)cc2c1NC(=O)CN1CCN(C2CCCCC2)CC1	PTEN del growth 1.8, bCat KO growth 1.7, H69AR inhibit 2.9, Lung fibro prol 16, HUVEC prolif 384 5.7
Cc1c(C(=O)Nc2cccc(Cl)c2)oc2ccc(S(=O)(=O)N3CCC4(CC3)OCCO4)cc12	H69AR inhibit 13.3
Cc1cc(C)n(CC(O)COc2ccc(OCC(O)Cn3nc(C)cc3C)cc2)n1 (configuration not stated)	none (no result: PTEN del growth, bCat KO growth)
CC1(C)Cc2c(C#N)c(SCC(=O)c3ccccc3)nc(N3CCOCC3)c2CO1	Lung fibro prol 48
CCOc1cc(/C=N/NC(=O)CSc2nnc(C)s2)ccc1OCc1ccccc1Cl	none (no result: H69AR inhibit, Lung fibro prol, HUVEC prolif 384)
Cc1cccc(NC(=O)CNc2cc(C)ccc2C)c1	none
O=C(Cn1ncc(Cl)c(Cl)c1=O)NCC1CCCCC1	PTEN del growth 1.5, bCat KO growth 1.8 (no result: H69AR inhibit, Lung fibro prol, HUVEC prolif 384)
CCc1ccc2[nH]c(=O)c(CN(CCCN3CCOCC3)C(=O)Nc3ccc(F)cc3)cc2c1	H69AR inhibit 33.8
Cc1ccc2c(CSc3nc4ccccc4c(=O)n3CCCO)cc(=O)oc2c1	none (no result: PTEN del growth, bCat KO growth)
CCOC(=O)CC(=O)CSc1nc2c(c(C)c1C#N)CCC2	H69AR inhibit 12
CCOC(=O)c1c(NC(C)=O)sc2c(OC)c(Br)ccc12	H69AR inhibit 38
COc1cc(NC(=O)Cn2nnc(-c3ccccc3N)n2)cc(OC)c1	H69AR inhibit 29.5
Brc1ccc(C2=Nn3c(nnc3-c3n[nH]c4c3CCC4)SC2)cc1	H69AR inhibit 19.6, Lung fibro prol 40.8
Cc1ccc(S(=O)(=O)Nc2cccc3ncccc23)s1	PTEN del growth 1.5, bCat KO growth 1.5 (no result: H69AR inhibit, Lung fibro prol, HUVEC prolif 384)
N#CC1=C(N)Oc2cc(O)ccc2C1c1cccs1 (configuration not stated)	none
COc1ccc(CCC(=O)Nc2cc(Cl)ccc2OC)cc1	H69AR inhibit 24
CCn1c(SCC(=O)N2CCCc3ccccc32)nnc1-c1c[nH]c2ccccc12	H69AR inhibit 23.4
O=C(Cn1ncc(Cl)c(Cl)c1=O)c1ccc(Cl)cc1	PTEN del growth 2.0, bCat KO growth 1.7, H69AR inhibit 1.4, Lung fibro prol 2.6, HUVEC prolif 384 2.6
NNC(=O)CSc1cccc2cccnc12	none (no result: H69AR inhibit, Lung fibro prol, HUVEC prolif 384)
O=C(COc1ccccc1)Nc1nnc(-c2ccc(Cl)s2)o1	none
COc1cccc(NC(=O)CCc2nc(-c3ccccc3F)no2)c1	none
CC1(C)CCCN(C(=O)c2coc(=O)c(Br)c2)C1	H69AR inhibit 7.0
O=C(CCC(=O)c1cccs1)NCC(=O)Nc1ccc(F)c(F)c1F	none (no result: H69AR inhibit, Lung fibro prol, HUVEC prolif 384)
C=CCn1c(SCc2csc(C)n2)nc2sc3c(c2c1=O)CCC(C)C3 (configuration not stated)	H69AR inhibit 31
Brc1ccccc1-c1nnc(COc2cccc3cccnc23)o1	H69AR inhibit 32
CCCc1nc2oc3c(N4CCNCC4)ncnc3c2c2c1CCCC2	H69AR inhibit 7.0 (no result: PTEN del growth, bCat KO growth)
CCOC(=O)c1ccc(NC2=CC(=O)C(=O)c3ccccc32)cc1	bCat KO growth 1.4, Lung fibro prol 3.9, HUVEC prolif 384 5.4
Cc1ccc(NC(=O)c2oc3ccc(S(=O)(=O)N4CCOCC4)cc3c2C)cc1C	H69AR inhibit 36.9
Cc1ccccc1-n1c(O)c(/C=N/N2CCCCC2c2cccnc2)c(=O)[nH]c1=O (configuration not stated)	none (no result: H69AR inhibit, Lung fibro prol, HUVEC prolif 384)
Cc1ccc(-c2nn(CC(=O)NCCN3CCOCC3)c(=O)c3ccccc23)cc1	none
COc1ccc(S(=O)(=O)N2c3cc(Cl)ccc3Oc3nc4ccccc4nc32)cc1	H69AR inhibit 29
Cc1noc(C)c1COc1cccc(C(=O)OCC(=O)N2CC(=O)Nc3ccccc32)c1	H69AR inhibit 22
CCN(CC)c1ccc(NC(=O)c2ccco2)c(C)c1	none
Cc1ccc(-c2nn(C)c(=O)c3ccccc23)cc1CO	none (no result: H69AR inhibit, Lung fibro prol, HUVEC prolif 384)
COc1cc(/C=N/NC(=O)CN(Cc2ccco2)S(=O)(=O)c2ccccc2)ccc1O	none (no result: H69AR inhibit, Lung fibro prol, HUVEC prolif 384)
CCOC(=O)N1CCN(C(=O)COc2cccc3c2CCN(Cc2ccccc2F)C3=O)CC1	none (no result: H69AR inhibit, Lung fibro prol, HUVEC prolif 384)
O=c1cc(CO)oc(C(Nc2ccccn2)c2cccc(F)c2)c1O (configuration not stated)	none
Cn1cc(-c2nnc(-c3ccccc3)o2)c2ccccc21	HUVEC prolif 384 18.5
CCOC(=O)c1ccc(N=Cc2nc(-c3ccccc3)oc2OC(C)=O)cc1	H69AR inhibit 18.9
O=C(CN1CCN(S(=O)(=O)c2ccc(F)cc2)CC1)Nc1ccc(Cl)c(C(F)(F)F)c1	H69AR inhibit 9.0
Cc1cc(C)nc(N/N=C/C(Cl)=C/c2ccccc2)n1	none (no result: H69AR inhibit, Lung fibro prol, HUVEC prolif 384)
CCOC(=O)c1ccc(NC(=O)C(C)N2C(=O)c3ccccc3C2=O)cc1 (configuration not stated)	none
O=C(c1cncc(Br)c1)N1CCCc2ccccc21	none
CN(CCO)c1nc(N)c2c(N)nc3c(c2c1C#N)CC(=O)N3C1CCCC1	H69AR inhibit 31.1
O=C(Nc1nc(-c2ccccc2)cs1)C1COc2ccccc2O1 (configuration not stated)	none
O=C(Cn1c(=O)n(CCCC(=O)NC2CCCC2)c(=O)c2ccccc21)NCCC1=CCCCC1	PTEN del growth 2.8, bCat KO growth 5.3, H69AR inhibit 29, Lung fibro prol 49
c1ccc(CCc2ccccc2-c2nc(-c3cccnc3)no2)cc1	none
Oc1cccc2ccc(Nc3ccccn3)nc12	PTEN del growth 1.7, bCat KO growth 1.8, H69AR inhibit 0.6, HUVEC prolif 384 2.6
Fc1ccc(Br)cc1C1C=C(c2cccnc2)Nc2ncnn21 (configuration not stated)	H69AR inhibit 25
CC(=O)c1ccc(NC2=C(N3CCOCC3)C(=O)c3ccccc3C2=O)cc1	none (no result: H69AR inhibit, Lung fibro prol, HUVEC prolif 384)
Cc1ccc(C2C(C#N)=C(N)Oc3c2sc2ccccc32)o1 (configuration not stated)	H69AR inhibit 12.7
Cc1nn(-c2nc3ccccc3s2)c(N)c1-c1ccccc1	none
COc1cccc(C2C=C(c3ccc(OC)cc3OC)Nc3nnnn32)c1 (configuration not stated)	H69AR inhibit 15.1
C=CCn1c(SCc2csc(C)n2)nc2sc3c(c2c1=O)CCCC3	none
O=C(Oc1cccc2cccnc12)c1cccc(N2C(=O)C3C4CCC(C4)C3C2=O)c1 (configuration not stated)	PTEN del growth 2.1, bCat KO growth 4.5 (no result: H69AR inhibit, Lung fibro prol, HUVEC prolif 384)
Cc1ccc(Cl)cc1N1CCN(CC(O)COCc2ccco2)CC1 (configuration not stated)	none (no result: H69AR inhibit, Lung fibro prol, HUVEC prolif 384)
CC(=O)Nc1ccc(Br)cc1C(=O)C(=O)O	none (no result: H69AR inhibit, Lung fibro prol, HUVEC prolif 384)
CCOC(=O)CSc1ncnc2c(C(=O)OCC)c3n(c12)CCC3	none (no result: H69AR inhibit, Lung fibro prol, HUVEC prolif 384)
CN1CC(c2ccc(C#N)cc2)C2(COc3ccccc3C2=O)C12C(=O)Nc1ccccc12 (configuration not stated)	none (no result: H69AR inhibit, Lung fibro prol, HUVEC prolif 384)
CC(C)C(=O)N(c1cc2sc(=O)oc2c2ccccc12)S(=O)(=O)c1cccs1	H69AR inhibit 22
